Where “and” joins values, the source holds several entries; their conditions need not be identical. Identical values can stand only once. Calls of active or inactive are those of the source. The rule behind the calls is not given here. Where only a bound is given, the exact number is not on record here.

In data set [1] the target is T1, Fatty-acid amide hydrolase 1 (Mus musculus) (UniProt O08914).
T1 sequence (whole entry): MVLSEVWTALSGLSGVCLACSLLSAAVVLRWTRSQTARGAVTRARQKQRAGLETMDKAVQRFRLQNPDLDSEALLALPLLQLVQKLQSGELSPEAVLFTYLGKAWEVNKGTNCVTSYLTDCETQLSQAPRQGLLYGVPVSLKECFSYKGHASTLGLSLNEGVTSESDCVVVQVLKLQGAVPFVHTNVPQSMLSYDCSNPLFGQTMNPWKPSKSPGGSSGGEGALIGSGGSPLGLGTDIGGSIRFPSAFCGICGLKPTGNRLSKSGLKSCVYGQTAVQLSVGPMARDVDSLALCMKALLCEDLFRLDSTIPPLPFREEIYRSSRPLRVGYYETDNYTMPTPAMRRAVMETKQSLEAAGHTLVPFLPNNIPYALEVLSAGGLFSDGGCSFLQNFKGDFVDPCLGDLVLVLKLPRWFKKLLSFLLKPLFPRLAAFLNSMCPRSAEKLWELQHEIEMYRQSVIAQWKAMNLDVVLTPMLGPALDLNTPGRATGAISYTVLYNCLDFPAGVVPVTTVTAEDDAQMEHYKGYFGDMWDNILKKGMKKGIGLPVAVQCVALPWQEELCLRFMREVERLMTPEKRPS
Description: Activity of mouse liver homogenate FAAH assessed as compound hydrolysis at 10^-5 M after 90 mins by HPLC/MS analysis. Type of data set: tissue-based. In short, it runs like this:
(§1)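 Mouse liver homogenate (800g supernatant from Tris pH 7.4; 22.5 μg/tube) incubated with compound in TE buffer (10 mM Tris-HCl, 1 mM EDTA, 0.1% BSA, pH 7.4), 37 °C, 90 min, with or without preincubation with FAAH inhibitor (5.10^-5 M). Parent and ring-opened product measured by HPLC/MS as AUC ratio to internal standard, normalized to heat-inactivated homogenate. Three independent experiments in duplicate.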

The target in data set [2] is T1, Fatty-acid amide hydrolase 1 (Mus musculus). Description: Activity of mouse liver homogenate FAAH assessed as compound hydrolysis at 10^-5 M after 90 mins by HPLC/MS analysis in presence of URB-597. The class given is tissue-based. In short, it runs like this: as §1
Data set [3] concerns the target T2, Fatty-acid amide hydrolase 1 (Homo sapiens) (UniProt O00519).
T2 sequence (whole entry): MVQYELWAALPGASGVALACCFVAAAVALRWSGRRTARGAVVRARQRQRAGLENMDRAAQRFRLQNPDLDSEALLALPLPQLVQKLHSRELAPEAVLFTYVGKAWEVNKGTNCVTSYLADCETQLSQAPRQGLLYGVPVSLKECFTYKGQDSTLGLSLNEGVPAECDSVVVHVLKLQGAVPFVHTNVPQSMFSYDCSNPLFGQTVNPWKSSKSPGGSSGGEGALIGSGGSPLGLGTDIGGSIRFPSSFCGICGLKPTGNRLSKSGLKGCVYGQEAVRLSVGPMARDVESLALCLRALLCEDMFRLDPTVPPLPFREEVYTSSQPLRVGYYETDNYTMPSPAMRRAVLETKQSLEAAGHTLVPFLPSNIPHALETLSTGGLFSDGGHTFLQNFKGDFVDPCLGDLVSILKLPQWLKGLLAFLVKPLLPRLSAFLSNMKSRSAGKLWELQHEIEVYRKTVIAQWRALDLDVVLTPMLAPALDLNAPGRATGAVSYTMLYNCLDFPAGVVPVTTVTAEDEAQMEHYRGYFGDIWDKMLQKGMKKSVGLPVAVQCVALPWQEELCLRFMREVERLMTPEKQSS
Nature of the data set: Activity of human recombinant FAAH assessed as compound hydrolysis at 10^-5 M after 90 mins by HPLC/MS analysis. In short, it runs like this: (§2)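 Recombinant human FAAH (90 μg/tube), made in-house, incubated with compound in TE buffer (10 mM Tris-HCl, 1 mM EDTA, 0.1% w/v BSA, pH 7.4) at 37 °C for 90 min, with or without preincubation with FAAH inhibitor at 5.10^-5 M. Proteins precipitated by centrifugation and supernatant concentrated. Parent [M+H]+ quantified by HPLC/MS as AUC ratio to internal standard, normalized to boiled-enzyme blank. Three independent experiments in duplicate.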

Data set [4] has as its target T2, Fatty-acid amide hydrolase 1 (Homo sapiens). Description: Activity of human recombinant FAAH assessed as compound hydrolysis at 10^-5 M after 90 mins by HPLC/MS analysis in presence of URB-597. The essentials: as §2
Data set [5] has the same target. Description: Activity of human recombinant FAAH assessed as compound hydrolysis at 10^-5 M after 90 mins by HPLC/MS analysis in presence of PF-750. The essentials:
as §2

Data set [6] concerns the target T1, Fatty-acid amide hydrolase 1 (Mus musculus). Nature of the data set: Activity of mouse liver homogenate FAAH assessed as compound hydrolysis at 10^-5 M after 90 mins by HPLC/MS analysis in presence of PF-750. Type of data set: tissue-based. The essentials: as §1
The target of data set [7] is T3, Fatty-acid amide hydrolase 1 (Homo sapiens, UniProt O00519).
T3 sequence (O00519 whole entry): T2 sequence (whole entry)
Description: Reversible inhibition of human recombinant FAAH assessed as hydrolysis of [3H]-AEA after 10 mins by liquid scintillation counting. The essentials: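 In-house recombinant human FAAH (6 μg) in 10 mM Tris-HCl, 1 mM EDTA, 0.1% (w/v) BSA, pH 7.4. Compound in DMSO, or DMSO alone, with [3H]-AEA (2 μM final, 50,000 dpm) for 10 min at 37 °C. Stopped on ice with chloroform/methanol (1:1). Aqueous phase counted for [3H]-ethanolamine; buffer-only blank subtracted. IC50 from three independent experiments in duplicate.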

The target in data set [8] is T3, Fatty-acid amide hydrolase 1. Description: Irreversible inhibition of human recombinant FAAH assessed as hydrolysis of [3H]-AEA after 10 mins by liquid scintillation counting.
Data set [9] is described as follows: Metabolic stability of the compound in mouse liver homogenate assessed as compound hydrolysis at 10^-5 M after 90 mins by HPLC/MS analysis. The class given is ADME, tissue-based. The note with it: read-out: Drug metabolism. In short, it runs like this: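 Mouse liver homogenised in Tris buffer pH 7.4 and spun at 800g for 15 min; supernatant used (22.5 μg/tube). Compound incubated in TE buffer (10 mM Tris-HCl, 1 mM EDTA, 0.1% BSA, pH 7.4) for 90 min at 37 °C. Proteins removed and supernatant concentrated. HPLC/MS followed the parent [M+H]+ AUC against an internal standard, normalised to boiled homogenate. Mean ± SEM, 3 experiments in duplicate.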

Consider `CCCCC/C=C\C/C=C\C/C=C\C/C=C\CCCC(=O)NCCO`, for which the outcome in data set [1] and in data set [3] was Active. Moreover, the outcome in data set [2], in data set [4], in [5] and in data set [6] was inactive.

`C=CCCCN1C[C@@H]([C@@H](C)OC(=O)CCCc2ccccc2)C1=O`: the IC50 in data set [7] (read-out: IC50) was 82800 nM; in data set [7] (read-out: pIC50 (converted)) it was 83200 nM.

`C=CCCC(=O)N1CC([C@@H](C)OCCCCc2ccccc2)C1`: the IC50 in [7] (read-out: IC50) is 2900 nM; in data set [7] (read-out: pIC50 (converted)), 2880 nM.

With `C=CCCC(=O)N1C[C@@H]([C@@H](C)OCCCCc2ccccc2)C1=O`, in data set [8], the IC50 was 8 nM and 8.13 nM. For the same compound, the metabolised at 1.5 h, 10 µM in data set [9] is > 80%. Also, the result in [2], in data set [3], in data set [4] and in data set [5] was inactive. In addition, the outcome in [6] was Active.

Turning to `C=CCCC(=O)N1C[C@@H]([C@@H](C)OC(=O)CCCc2ccccc2)C1=O`, the pIC50 in data set [7] is given as 8.27. In addition, the metabolised at 1.5 h, 10 µM in [9] was > 80%.

The pIC50 is the IC50 on a negative log10 scale, so that one unit is a factor of ten.

For the origin of these results see ChEMBL document CHEMBL2150943, “SAR and LC/MS studies of β-lactamic inhibitors of human fatty acid amide hydrolase (hFAAH): evidence of a nonhydrolytic process” (J Med Chem, 2011).
